From ChEMBL document CHEMBL3044910, “Antifeedant activity of some pentacyclic triterpene acids and their fatty acid ester analogues” (2003)
Calls of active or inactive are those of the source. The rule behind the calls is not given here.

Tests used:
Assay type in all cases: functional
Parameters in all cases: scale not given: the % may be the effect or the level left
Spodoptera litura [1] = experiment: Antifeedant activity against fourth-instar larval stage of Spodoptera litura reared on castor leaves assessed as decrease in food consumption at 100 ug/cm2 after 48 hr by no-choice leaf disk assay relative to untreated control
Summary of the method: (§1)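 Larvae reared on fresh castor leaves at 27 ± 1 °C, 65 ± 5% RH, 14:10 light:dark; freshly molted fourth instars used. Treated leaf disks placed with larvae in Petri dishes; leaf area consumed in treated and control disks measured by planimeter. Percent protection corrected for control by Singh and Panth formula; mean with standard deviation reported.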

Spodoptera litura [2] = experiment: Antifeedant activity against fourth-instar larval stage of Spodoptera litura reared on castor leaves assessed as decrease in food consumption at 50 ug/cm2 after 48 hr by no-choice leaf disk assay relative to untreated control; summary of the method: as §1
Spodoptera litura [3] = experiment: Antifeedant activity against fourth-instar larval stage of Spodoptera litura reared on castor leaves assessed as decrease in food consumption at 150 ug/cm2 after 48 hr by no-choice leaf disk assay relative to untreated control; summary of the method: as §1
Spodoptera litura [4] = experiment: Antifeedant activity against fourth-instar larval stage of Spodoptera litura reared on castor leaves assessed as decrease in food consumption at 50 to 150 ug/cm2 measured after 48 hr by no-choice leaf disk assay relative to untreated control
Summary of the method: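 Larvae reared on fresh castor leaves at 27 ± 1 °C, 65 ± 5% relative humidity, 14:10 light:dark; freshly molted fourth-instar larvae used. No-choice leaf disk test in Petri dish at 150, 100 and 50 µg/cm2. Leaf area consumed measured by planimeter at 6, 12, 24 and 48 h in treated and control disks. Percent protection corrected for control protection; mean with standard deviation.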

## CCCCCCCCCCCCCCCCCC(=O)O[C@H]1CC[C@]2(C)[C@H]3CC=C4[C@@H]5[C@@H](C)[C@H](C)CC[C@]5(C(=O)O)CC[C@@]4(C)[C@]3(C)CC[C@H]2C1(C)C [URS-12-ENE-28-CARBOXY-3BETA-OCTADECANOATE]
Spodoptera litura [1]
  Activity: 40%
Spodoptera litura [2]
  Activity: 74%
Spodoptera litura [3]
  Activity: >50%

## CCCCCCCCCCCCCCCC(=O)O[C@H]1CC[C@]2(C)[C@H]3CC=C4[C@@H]5CC(C)(C)CC[C@]5(C(=O)O)CC[C@@]4(C)[C@]3(C)CC[C@H]2C1(C)C [OLEAN-12-ENE-28-CARBOXY-3BETA-HEXADECANOATE]
Spodoptera litura [1]
  Activity: 40%
Spodoptera litura [2]
  Activity: 71%
Spodoptera litura [3]
  Activity: >50%

## CCCCCCCCCCCCCC(=O)O[C@H]1CC[C@]2(C)[C@H]3CC=C4[C@@H]5[C@@H](C)[C@H](C)CC[C@]5(C(=O)O)CC[C@@]4(C)[C@]3(C)CC[C@H]2C1(C)C [URS-12-ENE-28-CARBOXY-3BETA-TETRADECANOATE]
Spodoptera litura [1]
  Activity: 40%
Spodoptera litura [2]
  Activity: >50%
Spodoptera litura [3]
  Activity: >50%

## C/C=C(\C)C(=O)O[C@H]1C[C@@H](OC(C)=O)[C@@]2(C(=O)OC)CO[C@H]3[C@@H](O)[C@@](C)([C@]45O[C@@]4(C)[C@H]4C[C@@H]5O[C@@H]5OC=C[C@@]54O)[C@H]4[C@]1(CO[C@]4(O)C(=O)OC)[C@@H]32 [AZADIRACTIN]
Spodoptera litura [1]
  Activity: 40%
Spodoptera litura [4]
  Activity: 81%
Spodoptera litura [3]
  Activity: >50%

## C[C@H]1[C@H](C)CC[C@]2(C(=O)O)CC[C@]3(C)C(=CC[C@@H]4[C@@]5(C)CC[C@H](O)C(C)(C)[C@@H]5CC[C@]43C)[C@H]12 [URSOLIC ACID]
Spodoptera litura [1]
  Activity: 40%
Spodoptera litura [3]
  Activity: >50%

## CCCCCCCCCCCC(=O)O[C@H]1CC[C@]2(C)[C@H]3CC=C4[C@@H]5[C@@H](C)[C@H](C)CC[C@]5(C(=O)O)CC[C@@]4(C)[C@]3(C)CC[C@H]2C1(C)C [URS-12-ENE-28-CARBOXY-3BETA-DODECANOATE]
Spodoptera litura [1]
  Activity: 40%
Spodoptera litura [3]
  Activity: >50%

## CC1(C)CC[C@]2(C(=O)O)CC[C@]3(C)C(=CC[C@@H]4[C@@]5(C)CC[C@H](O)C(C)(C)[C@@H]5CC[C@]43C)[C@@H]2C1 [OLEANOLIC_ACID]
Spodoptera litura [1]
  Activity: 40%
Spodoptera litura [3]
  Activity: Active

## CCCCCCCCCCCCCCCCCC(=O)O[C@H]1CC[C@]2(C)[C@H]3CC=C4[C@@H]5CC(C)(C)CC[C@]5(C(=O)O)CC[C@@]4(C)[C@]3(C)CC[C@H]2C1(C)C
Spodoptera litura [1]
  Activity: Active
Spodoptera litura [3]
  Activity: Active

## CCCCCCCCCCCCCCCC(=O)O[C@H]1CC[C@]2(C)[C@H]3CC=C4[C@@H]5[C@@H](C)[C@H](C)CC[C@]5(C(=O)O)CC[C@@]4(C)[C@]3(C)CC[C@H]2C1(C)C
Spodoptera litura [1]
  Activity: 40%
Spodoptera litura [2]
  Activity: >50%
Spodoptera litura [3]
  Activity: >50%
